The values below come from ChEMBL document CHEMBL4020827, “Targeting Multiple Effector Pathways in Pancreatic Ductal Adenocarcinoma with a G-Quadruplex-Binding Small Molecule” (J Med Chem, 2018).

Data set [1] is described as follows: Toxicity in iv dosed CD-1 nude mouse assessed as death measured up to 72 hrs. Format: organism-based. Conditions: in vivo. A digest of the protocol:
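CD1 nude mice, two per group, given single IV doses in saline (10, 20, 30, 35, 40, 45, 50 and 60 mg/kg), with repeat dosing weekly. Watched for adverse effects for up to 72 h. Tolerated dose taken as highest cohort in which all mice survived without observed ill-effects.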

Data set [2] is described as follows: Binding affinity to 5'-FAM/3'-TAMRA labeled KRAS21 promoter G-quadruplex DNA (unknown origin) assessed as change in melting temperature at 1 uM by FRET assay. The procedure, abridged:
(§1)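 FRET melting of FAM/TAMRA dual-labelled promoter G4 oligonucleotides, 400 nM, annealed at 95 °C for 10 min in 60 mM potassium cacodylate (pH 7.4) then cooled to RT. Ligand at 1 μM in solution with 50 mM K+. Fluorescence (ex 450–495, em 515–545 nm) read every 0.5 °C over 30–100 °C with a 30 sec hold per step. ΔTm from curve fitting; triplicate measurements.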

In data set [3] the test system is MIA PaCa-2. Description: Antitumor activity against human MIAPaCa2 cells xenografted in CD-1 nude mouse assessed as change in tumor volume at 15 mg/kg, iv administered twice weekly for 4 weeks measured on day 29 relative to control. Format: functional. A digest of the protocol:
(§2)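 Female CD-1 nude mice (2-3 months, 20−25 g) given 5 x 10^6 MIA PaCa-2 cells subcutaneously in right flank with Matrigel; dosing began once tumors were established (approx. 13 days, mean 0.05 cm3). Eight mice/group, IV in saline twice weekly for 28 days (8 doses) against a saline group. Tumors measured by calliper (length × width × height × π/6), with body weight. Student's t test.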

Another data set deals with A549. Description: Growth inhibition of human A549 cells after 96 hrs by SRB assay. Particulars: A549, 96 h. Format: functional, cell-based. A digest of the protocol:
(§3)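 Cell lines kept at 37 °C, 5% CO2 in medium with 10% FBS and 2 mM L-glutamine. Compound dissolved in water, filter-sterilised, 10 mM stock diluted into media. Growth read by 96 h sulforhodamine B assay, absorbance at 540 nm. IC50 taken from mean absorbance per concentration as % of untreated wells, >3 individual determinations with standard deviations.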

Data set [4] has as its system MIA PaCa-2. Description: Growth inhibition of human MIAPaCa2 cells after 96 hrs by SRB assay. Format: functional, cell-based. Conditions: MIA PaCa-2, 96 h. The procedure, abridged:
as §3

Data set [5] can be described thus: Binding affinity to 5'-FAM/3'-TAMRA labeled human telomeric F21T G-quadruplex DNA by fluorescence anisotropy titration method.
The nature of data set [6]: Binding affinity to 5'-FAM/3'-TAMRA labeled KRAS32 promoter G-quadruplex DNA (unknown origin) assessed as change in melting temperature at 1 uM by FRET assay. The procedure, abridged: as §1
For another data set, the species on record is Homo sapiens. The data set is described as follows: Binding affinity to 5'-FAM/3'-TAMRA labeled human telomeric F21T G-quadruplex DNA assessed as change in melting temperature at 1 uM by FRET assay. A digest of the protocol:
(§4)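 FRET melting with FAM/TAMRA dual-labelled oligonucleotides at 400 nM, annealed at 95 °C for 10 min in 60 mM potassium cacodylate pH 7.4 and slowly cooled. Ligand final 1 μM; solution contains 50 mM K+. Fluorescence read every 0.5 °C over 30–100 °C with 30 s hold, excitation 450–495 nm and emission 515–545 nm. ΔTm from curve fitting, triplicate measurements.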

A short description of data set [7]: Binding affinity to 5'-FAM/3'-TAMRA labeled HSP90A promoter G-quadruplex DNA (unknown origin) assessed as change in melting temperature at 1 uM by FRET assay. A digest of the protocol:
as §1

Data set [8] can be described thus: Binding affinity to 5'-FAM/3'-TAMRA labeled BCL2 promoter G-quadruplex DNA (unknown origin) assessed as change in melting temperature at 1 uM by FRET assay. The procedure, abridged:
as §4

The nature of data set [9]: Selectivity index, ratio of IC50 for human WI38 cells to IC50 for human MIAPaCa2 cells. Format: functional. The procedure, abridged: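 SRB growth-inhibition assay over 96 h with compounds dissolved in water; cells grown in 10 % FBS at 37 °C, 5% CO2. Absorbance at 540 nm as a percentage of untreated wells gives the IC50. Values are averages of >3 determinations, with the ratio taken as WI-38 IC50 over MIA PaCa-2 IC50.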

The nature of data set [10]: Binding affinity to 5'-FAM/3'-TAMRA labeled T-loop duplex DNA (unknown origin) assessed as change in melting temperature at 1 uM by FRET assay. The procedure, abridged:
as §4

Data set [11] can be described thus: Binding affinity to 5'-FAM/3'-TAMRA labeled HSP90B promoter G-quadruplex DNA (unknown origin) assessed as change in melting temperature at 1 uM by FRET assay. The procedure, abridged: as §4
Data set [12] deals with MIA PaCa-2. Description: Antitumor activity against human MIAPaCa2 cells xenografted in CD-1 nude mouse assessed as change in tumor volume at 15 mg/kg, iv administered twice weekly for 4 weeks measured on day 62 relative to control. Format: functional. A digest of the protocol: as §2
In a further data set the test system is CAPAN-1. The data set is described as follows: Growth inhibition of human Capan1 cells after 96 hrs by SRB assay. Format: functional, cell-based. Conditions: CAPAN-1, 96 h. A digest of the protocol:
as §3

In the next data set the test system is BXPC-3. Description: Growth inhibition of human BxPC3 cells after 96 hrs by SRB assay. Format: functional, cell-based. Conditions: BXPC-3, 96 h. The procedure, abridged:
as §3

`CN1CCN(CCCNc2cc3c4c(c(NCCCN5CCN(C)CC5)cc5c4c2C(=O)N(CCCN2CCOCC2)C5=O)C(=O)N(CCCN2CCOCC2)C3=O)CC1`: the MTD at 72 h in [1] came out at 25 mg/kg. Besides, the thermal shift (ΔTm) in data set [2] amounted to 22.5 °C; in data set [6], 19.8 °C; in the data set listed under Homo sapiens, 26.6 °C; in [7], 33.1 °C; in data set [8] it was 26.4 °C; in data set [10] it was 4.9 °C. Also, the thermal shift (ΔTm) in data set [11] was found to be 28.6 °C. Besides, the values for the Activity with MIA PaCa-2 [3] and with MIA PaCa-2 [12] were -66.7% and -56.7%, respectively. Further, the results for the IC50 in the data set with A549 and in the data set on MIA PaCa-2 [4] were 19 nM and 11 nM, respectively. In addition, the dissociation constant Kd in data set [5] was 20 nM. Also, the “Ratio IC50” value in [9] worked out at 21.
For `Nc1ccn([C@@H]2O[C@H](CO)[C@@H](O)C2(F)F)c(=O)n1` [GEMCITABINE], the Activity is given as -66.7% in the data set with MIA PaCa-2 [3] and -61.7% in the data set on MIA PaCa-2 [12]. Besides, the IC50 in the data set on CAPAN-1 stood at 19 nM; with BXPC-3, 6 nM.
